# Article PMC4841444 (Lipids, 2015)
# Tests used:
# recombinant HIV-1-RT = recombinant HIV-1-RT (Human immunodeficiency virus type 1 group M subtype B, UniProt P03366); test: Reverse Transcriptase Colorimetric Assay; format: biochemical
# [1] = Cytotoxicity against PBMC; format: cell-based; settings: human, peripheral blood mononuclear cells (PBMC)
# Summary of the method: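 PBMCs from healthy volunteers, grown in IL-2-supplemented medium, seeded at 20,000 cells/well and exposed to fatty acids at 5–500 µM final. Incubation 3 days at 37 °C in humidified 5% CO2. Viability read by MTT.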
# HIV-1 RT = settings: read-out: IC50 against HIV-1 RT; non-competitive inhibitor; cited from earlier work
Structure (SMILES),IC50 (recombinant HIV-1-RT),IC50 at 3 days [1],IC50 (HIV-1 RT),"inhibition of the HIV-1 RT enzyme (in words) (recombinant HIV-1-RT; recombinant HIV-1 RT, colorimetric assay)"
"CCCCCCCCCCCCCCCCCCCC#CCCCC(=O)O [1a, 5-Pentacosynoic acid]",24 ± 1 µM,> 500 µM,–,–
"CCCCCCCCCCCCCCCC#CCCCCCCCC(=O)O [1b, 9-Pentacosynoic acid]",–,> 500 µM,–,–
CCCCCCCCCCCCCCCCCCCCCCC#CC(=O)O [2-Pentacosynoic acid],566 ± 1 µM,–,–,–
"CCCCCCCCCCCCCCCCCCC/C=C\CCCC(=O)O [2a, (5Z)-5-Pentacosenoic acid]",38 ± 1 µM,> 500 µM,–,–
"CCCCCCCCCCCCCCC/C=C\CCCCCCCC(=O)O [2b, (9Z)-9-Pentacosenoic acid]",54 ± 1 µM,> 500 µM,–,–
CCCCCCCCCCC#CCCCCC(=O)O [6-Heptadecynoic acid],> 1000 µM,–,–,–
CCCCCCCCCCCCCC#CCCCCC(=O)O [6-Icosynoic acid],> 1000 µM,–,–,–
"CCCCCCCC/C=C\CCCCCCCCCCCCCC(=O)O [Nervonic acid, cis-15-tetracosenoic acid]",12 ± 1 µM,> 500 µM,4.8 µM,–
CCCCCCCCCCCCCCCC(=O)O [Palmitic acid],> 1000 µM,–,–,–
CCCCCCCCCCCCCCCCCCCCCCCCC(=O)O [Pentacosanoic acid],–,–,–,does not inhibit HIV-1 RT at all
